Test results from ChEMBL document CHEMBL1926569, “Novel (E)-1-(4-methyl-2-(alkylamino)thiazol-5-yl)-3-arylprop-2-en-1-ones as potent antimicrobial agents” (2011).
Converted amounts (≈) assume the structure as drawn.

Key:
[1] = system: Salmonella typhimurium; experiment: Antibacterial activity against Salmonella Typhimurium ATCC 13311 after 24 hrs by microdilution method; format: functional, Salmonella enterica subsp. enterica serovar Typhimurium; conditions: Salmonella enterica, ATCC 13311, 24 h
Summary of the method: (§1)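 Broth microdilution in 96-well plates. Bacterial suspensions were adjusted in sterile saline to 1.0 × 10⁵ CFU/ml, prepared daily and kept at 4 °C. Compound was added to LB broth with 1.0 × 10⁴ CFU per well and shaken at 160 rpm for 24 h at […] (so in the source). MIC is the lowest concentration with no visible growth under a binocular microscope. OD655 was also read. Duplicate, repeated three times.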

[2] = system: Micrococcus flavus; experiment: Antibacterial activity against Micrococcus flavus ATCC 10240 incubated for 24 hrs followed by serial sub-cultivation for 24 hrs by microdilution; format: functional; conditions: ATCC 10240, 24 h
Summary of the method: (§2)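 MBC: after the 24 h LB broth microdilution (1.0 × 10⁴ CFU per well, 160 rpm), wells were serially sub-cultured into fresh broth plates and incubated a further 24 h. MBC is the lowest concentration with no visible growth, taken as 99.5% killing of the original inoculum. Duplicate, repeated three times.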

[3] = system: Aspergillus ochraceus; experiment: Ratio of bifonazole to compound for Aspergillus ochraceus ATCC 12066; format: functional
[4] = system: Salmonella typhimurium; experiment: Antibacterial activity against Salmonella Typhimurium ATCC 13311 incubated for 24 hrs followed by serial sub-cultivation for 24 hrs by microdilution; format: functional, Salmonella enterica subsp. enterica serovar Typhimurium; conditions: Salmonella enterica, ATCC 13311, 24 h; summary of the method: as §2
[5] = system: Candida albicans; experiment: Antifungal activity against Candida albicans isolated from human incubated for 72 hrs followed by serial sub-cultivation for 72 hrs by serial dilution technique; format: functional
Summary of the method: (§3)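 MFC: material from 72 h malt broth microdilution wells was serially sub-cultured into fresh broth plates and incubated a further 72 h at 28 °C. Fungicidal concentration is taken from growth after sub-culture. Duplicate, repeated three times.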

[6] = system: Trichoderma viride; experiment: Antifungal activity against Trichoderma viride IAM 5061 after 72 hrs by serial dilution technique; format: functional; conditions: IAM 5061, 72 h
Summary of the method: (§4)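 Modified microdilution in 96-well plates. Fungi were kept on malt agar at 4 °C. Spores were washed off in sterile 0.85% saline with 0.1% Tween 80. Compounds were dissolved at 1 mg/ml in 5% DMSO with 0.1% Tween 80 and added to malt broth with inoculum. Plates were shaken at 160 rpm for 72 h at 28 °C. Duplicate, repeated three times.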

[7] = system: Pseudomonas aeruginosa; experiment: Antibacterial activity against Pseudomonas aeruginosa ATCC 27853 incubated for 24 hrs followed by serial sub-cultivation for 24 hrs by microdilution; format: functional; conditions: ATCC 27853, 24 h; summary of the method: as §2
[8] = system: Penicillium ochrochloron; experiment: Antifungal activity against Penicillium ochrochloron ATCC 9112 after 72 hrs by serial dilution technique; format: functional; conditions: ATCC 9112, 72 h; summary of the method: as §4
[9] = system: Aspergillus niger; experiment: Ratio of bifonazole to compound for Aspergillus niger ATCC 6275; format: functional
[10] = system: Pseudomonas aeruginosa; experiment: Antibacterial activity against Pseudomonas aeruginosa ATCC 27853 after 24 hrs by microdilution method; format: functional; conditions: ATCC 27853, 24 h; summary of the method: as §1
[11] = system: Aspergillus ochraceus; experiment: Antifungal activity against Aspergillus ochraceus ATCC 12066 incubated for 72 hrs followed by serial sub-cultivation for 72 hrs by serial dilution technique; format: functional; conditions: ATCC 12066, 72 h; summary of the method: as §3
[12] = system: Staphylococcus aureus; experiment: Antibacterial activity against Staphylococcus aureus ATCC 6538 incubated for 24 hrs followed by serial sub-cultivation for 24 hrs by microdilution method; format: functional; conditions: ATCC 6538, 24 h; summary of the method: as §2
[13] = system: Staphylococcus aureus; experiment: Antibacterial activity against Staphylococcus aureus ATCC 6538 after 24 hrs by microdilution method; format: functional; conditions: ATCC 6538, 24 h; summary of the method: as §1
[14] = system: Bacillus cereus; experiment: Antibacterial activity against clinical isolate of Bacillus cereus after 24 hrs by microdilution method; format: functional; summary of the method: as §1
[15] = system: Penicillium ochrochloron; experiment: Ratio of ketoconazole to compound for Penicillium ochrochloron ATCC 9112; format: functional
[16] = system: Aspergillus ochraceus; experiment: Antifungal activity against Aspergillus ochraceus ATCC 12066 after 72 hrs by serial dilution technique; format: functional; conditions: ATCC 12066, 72 h; summary of the method: as §4
[17] = system: Listeria monocytogenes; experiment: Antibacterial activity against Listeria monocytogenes NCTC 7973 after 24 hrs by microdilution method; format: functional; conditions: NCTC 7973, 24 h; summary of the method: as §1
[18] = system: Candida albicans; experiment: Ratio of ketoconazole to compound for Candida albicans isolated from human; format: functional
[19] = system: Candida albicans; experiment: Ratio of bifonazole to compound for Candida albicans isolated from human; format: functional
[20] = system: Penicillium ochrochloron; experiment: Antifungal activity against Penicillium ochrochloron ATCC 9112 incubated for 72 hrs followed by serial sub-cultivation for 72 hrs by serial dilution technique; format: functional; conditions: ATCC 9112, 72 h; summary of the method: as §3
[21] = system: Enterococcus faecalis; experiment: Antibacterial activity against Enterococcus faecalis isolated from human incubated for 24 hrs followed by serial sub-cultivation for 24 hrs by microdilution; format: functional; summary of the method: as §2
[22] = system: Aspergillus ochraceus; experiment: Antifungal activity against Aspergillus ochraceus after 72 hrs by serial dilution technique
[23] = system: Aspergillus flavus; experiment: Antifungal activity against Aspergillus flavus ATCC 9643 incubated for 72 hrs followed by serial sub-cultivation for 72 hrs by serial dilution technique; format: functional; conditions: ATCC 9643, 72 h; summary of the method: as §3
[24] = system: Aspergillus ochraceus; experiment: Ratio of ketoconazole to compound for Aspergillus ochraceus ATCC 12066; format: functional
[25] = system: Talaromyces funiculosus; experiment: Antifungal activity against Penicillium funiculosum ATCC 36839 after 72 hrs by serial dilution technique; format: functional; conditions: ATCC 36839, 72 h; summary of the method: as §4
[26] = system: Trichoderma viride; experiment: Antifungal activity against Trichoderma viride IAM 5061 incubated for 72 hrs followed by serial sub-cultivation for 72 hrs by serial dilution technique; format: functional; conditions: IAM 5061, 72 h; summary of the method: as §3
[27] = system: Bacillus cereus; experiment: Antibacterial activity against clinical isolate of Bacillus cereus incubated for 24 hrs followed by serial sub-cultivation for 24 hrs by microdilution; format: functional; summary of the method: as §2
[28] = system: Candida albicans; experiment: Antifungal activity against Candida albicans isolated from human after 72 hrs by serial dilution technique; format: functional; summary of the method: as §4
[29] = system: Micrococcus flavus; experiment: Antibacterial activity against Micrococcus flavus ATCC 10240 after 24 hrs by microdilution method; format: functional; conditions: ATCC 10240, 24 h; summary of the method: as §1
[30] = system: Aspergillus niger; experiment: Antifungal activity against Aspergillus niger ATCC 6275 incubated for 72 hrs followed by serial sub-cultivation for 72 hrs by serial dilution technique; format: functional; conditions: ATCC 6275, 72 h; summary of the method: as §3
[31] = system: Listeria monocytogenes; experiment: Antibacterial activity against Listeria monocytogenes NCTC 7973 incubated for 24 hrs followed by serial sub-cultivation for 24 hrs by microdilution; format: functional; conditions: NCTC 7973, 24 h; summary of the method: as §2
[32] = system: Enterococcus faecalis; experiment: Antibacterial activity against Enterococcus faecalis isolated from human after 24 hrs by microdilution method; format: functional; summary of the method: as §1
[33] = system: Escherichia coli; experiment: Antibacterial activity against Escherichia coli ATCC 35210 after 24 hrs by microdilution method; format: functional; conditions: ATCC 35210, 24 h; summary of the method: as §1
[34] = system: Aspergillus flavus; experiment: Antifungal activity against Aspergillus flavus ATCC 9643 after 72 hrs by serial dilution technique; format: functional; conditions: ATCC 9643, 72 h; summary of the method: as §4
[35] = system: Aspergillus niger; experiment: Antifungal activity against Aspergillus niger ATCC 6275 after 72 hrs by serial dilution technique; format: functional; conditions: ATCC 6275, 72 h; summary of the method: as §4
[36] = system: Pseudomonas aeruginosa; experiment: Ratio of ampicillin MIC to compound MIC for Pseudomonas aeruginosa ATCC 27853; format: functional
[37] = system: Talaromyces funiculosus; experiment: Ratio of bifonazole to compound for Penicillium funiculosum ATCC 36839; format: functional
[38] = system: Penicillium ochrochloron; experiment: Ratio of bifonazole to compound for Penicillium ochrochloron ATCC 9112; format: functional
[39] = system: Aspergillus fumigatus; experiment: Ratio of ketoconazole to compound for Aspergillus fumigatus isolated from human; format: functional
[40] = system: Escherichia coli; experiment: Antibacterial activity against Escherichia coli ATCC 35210 incubated for 24 hrs followed by serial sub-cultivation for 24 hrs by microdilution; format: functional; conditions: ATCC 35210, 24 h; summary of the method: as §2
[41] = system: Aspergillus fumigatus; experiment: Antifungal activity against Aspergillus fumigatus isolated from human incubated for 72 hrs followed by serial sub-cultivation for 72 hrs by serial dilution technique; format: functional; summary of the method: as §3
[42] = system: Talaromyces funiculosus; experiment: Antifungal activity against Penicillium funiculosum ATCC 36839 incubated for 72 hrs followed by serial sub-cultivation for 72 hrs by serial dilution technique; format: functional; conditions: ATCC 36839, 72 h; summary of the method: as §3
[43] = system: Trichoderma viride; experiment: Ratio of bifonazole to compound for Trichoderma viride IAM 5061; format: functional

MIC [1]: 57.1 µM (≈ 20.1 µg/mL) | MIC [6]: 28.9 µM (≈ 10.2 µg/mL) | MIC [8]: 28.9 µM (≈ 10.2 µg/mL) | MIC [10]: 57.1 µM (≈ 20.1 µg/mL) | MIC [13]: 57.1 µM (≈ 20.1 µg/mL) | MIC [14]: 28.6 µM (≈ 10 µg/mL) | MIC [16]: 28.9 µM (≈ 10.2 µg/mL) | MIC [17]: 85.7 µM (≈ 30.1 µg/mL) | MIC [22]: 42.9 µM (≈ 15.1 µg/mL) | MIC [25]: 28.9 µM (≈ 10.2 µg/mL) | MIC [28]: 28.9 µM (≈ 10.2 µg/mL) | MIC [29]: 57.1 µM (≈ 20.1 µg/mL) | MIC [32]: 57.1 µM (≈ 20.1 µg/mL) | MIC [33]: 57.1 µM (≈ 20.1 µg/mL) | MIC [34]: 42.9 µM (≈ 15.1 µg/mL) | MIC [35]: 42.9 µM (≈ 15.1 µg/mL)
SMILES: CCNc1nc(C)c(C(=O)/C=C/c2cccc(Br)c2)s1
MBC [2]: 85.7 µM (≈ 30.1 µg/mL) | Ratio [3]: 10 | MBC [4]: 71.4 µM (≈ 25.1 µg/mL) | MFC [5]: 57.2 µM (≈ 20.1 µg/mL) | MBC [7]: 71.4 µM (≈ 25.1 µg/mL) | Ratio [9]: 10 | MFC [11]: 42.9 µM (≈ 15.1 µg/mL) | MBC [12]: 71.4 µM (≈ 25.1 µg/mL) | Ratio [15]: 10 | Ratio [18]: 10 | Ratio [19]: 10 | MFC [20]: 58.2 µM (≈ 20.4 µg/mL) | MBC [21]: 71.4 µM (≈ 25.1 µg/mL) | MFC [23]: 57.1 µM (≈ 20.1 µg/mL) | Ratio [24]: 10 | MFC [26]: 57.2 µM (≈ 20.1 µg/mL) | MBC [27]: 71.4 µM (≈ 25.1 µg/mL) | MFC [30]: 57.1 µM (≈ 20.1 µg/mL) | MBC [31]: 100 µM (≈ 35.1 µg/mL) | Ratio [36]: 10 | Ratio [37]: 10 | Ratio [38]: 10 | Ratio [39]: 10 | MBC [40]: 71.4 µM (≈ 25.1 µg/mL) | MFC [41]: 57.1 µM (≈ 20.1 µg/mL) | MFC [42]: 42.9 µM (≈ 15.1 µg/mL) | Ratio [43]: 10
